Laboratory results from ChEMBL document CHEMBL4513216, “Probing the Open Global Health Chemical Diversity Library for Multistage-Active Starting Points for Next-Generation Antimalarials” (ACS Infect Dis, 2020).

Test: Toxicity liver stage against HepG2, at 10uM
Type: cell-based
Set-up: test concentration 10 uM, cell line HepG2-A16-CD81EGFP
Conditions: human, HepG2-A16-CD81EGFP cells; read-out: INHIBITION
Outline: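 Uninfected HepG2-A16-CD81EGFP cells, 3 × 10^3 per well, 1536-well, plated on prespotted compound at 10 μM final, parasite-free screening media added to match infected plates; puromycin 10 μM positive, DMSO 0.5% negative; run in parallel with 48 h PbLuc assay at 37 °C, 5% CO2; viability by CellTiter-Glo luminescence, normalized to controls.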

SMILES | cytotoxicity at 10 µM
c1ccc(CN2CCOC[C@H]2c2nc(-c3ccncc3)c[nH]2)nc1 | -0.501%
Cn1ccnc1CN1C[C@@H](F)[C@@H](OCc2nc3cnccc3[nH]2)C1 | 3.39%
O=C(NC[C@H]1OC[C@@H](NC(=O)C2CCCC2)[C@@H]1O)c1ccncc1 | 5.45%
O=C1CC(c2cccnc2)c2c(c(C(=O)O)cn2-c2ccccc2F)N1 (stereo unspecified) | 1.85%
COCC(=O)N1Cc2nccn2CC(Cn2ncccc2=O)C1 (stereo unspecified) | 5.23%
Cc1noc(C)c1C(=O)N1CCC2(CC1)CC(Oc1ccccc1)CO2 (stereo unspecified) | 11.8%
O=C(NCCN1CCCCC1)c1nc(-c2cccc3[nH]ccc23)no1 | 0.142%
COc1ccc(C2CC(=O)Nc3c2cnn3C)cc1 (stereo unspecified) | 22%
CC(C)n1ncc2c1NC(=O)CSC2C(C)(C)C (stereo unspecified) | 4.47%
Cc1ccoc1C(=O)N1CC[C@H]2OCC[C@@]2(COCc2ccncc2)C1 | 5.71%
Cc1nn(C)c2c(=O)n(CC(=O)Nc3cc(Cl)cc(Cl)c3)nnc12 | 0.976%
Cc1cc2c(cc1C)OC1(C=C2)CCN(CC(=O)N2CCOCC2)CC1 | -10.4%
COCCCNC(=O)C(C)n1nc(-c2ccco2)cc(N)c1=O (stereo unspecified) | 0.152%
COc1ccc(-c2cc3nc(CCNC(=O)CN(C)C)nn3cn2)cc1 | 1.98%
COc1ccccc1-c1ccc(C2CCCN(C(C)=O)C2)nc1 (stereo unspecified) | -4.96%
CCN(Cc1ccncc1)c1cc(C2CCN2C(C)=O)nc(C)n1 (stereo unspecified) | 5.25%
Cc1ccc(N2CC(c3nccc(C)n3)C2)nn1 | 8.82%
CNc1cc(C)nc(C2COCCN2CCc2ccc(F)cc2)n1 (stereo unspecified) | 3.68%
Cc1nc(CN2CCCC(c3nc(C)n4c(C)c(C)sc34)C2)co1 (stereo unspecified) | -21.7%
O[C@H]1CN(Cc2ccc3c(c2)OCCO3)CC[C@@]12CCCO2 | -2.92%
Cc1nc(C2CCCN2C(=O)Cc2ccc(F)cc2)ncc1C(N)=O (stereo unspecified) | -18.2%
Cc1cccc(C)c1NC(=O)c1n[nH]c(-n2cnnc2)n1 | -10.6%
CS(=O)(=O)N1CCCC(Cc2ccnc3ccncc23)CC1 (stereo unspecified) | -12.8%

SMILES | cytotoxicity at 10 µM
Cn1cc(C(=O)N2CCCC(c3cc(O)n(C)n3)C2)cn1 (stereo unspecified) | -21.6%
Cc1nc(CNC(=O)NC2CC(C)(C)OC2(C)C)sc1C (stereo unspecified) | -3.77%
N#CCCN(CCC#N)C(=O)COC1CCCCC1 | 0.631%
Cc1noc(C)c1C(=O)N1CCC(n2cccn2)CC1 | 3.82%
CCS(=O)(=O)CC(=O)Nc1cc(-c2cccc(F)c2F)n[nH]1 | 10.7%
CCSc1cc(C(=O)N(CC(F)F)C(C)C)ccn1 | 4.64%
O=C(NCc1ccc(Br)cc1F)C1(O)CCSCC1 | 6.4%
CN(C(=O)c1ccncc1Cl)c1ccccc1S(C)(=O)=O | 17.6%
COC(=O)C(O)C1CCN(CCc2ccc(C)cc2)CC1 (stereo unspecified) | 15.2%
NC(=O)CNC1(c2ccc(Br)cc2)CCOCC1 | -0.717%
COc1cccc(C(O)CNC(=O)CC2CCCCC2)c1 (stereo unspecified) | -2.11%
COc1ccc(C(C)NC(=O)Nc2nnc(C)s2)cc1OC (stereo unspecified) | 9.67%
C1CC(NCC2CC2)CN(Cc2noc(C3CC3)n2)C1 (stereo unspecified) | -3.09%
CC(=O)N1CCN(CC(=O)N2CCN(c3cccc(C)c3)CC2)CC1 | -3.83%
COCCN(C)C(=O)Nc1ccc2c(ccn2CC(=O)N(C)C)c1 | 6.71%
CN(Cc1noc(C2CC2)n1)C1CCN(Cc2nc(C3CC3)no2)C1 (stereo unspecified) | -1.57%
CC(C)(C(=O)NCC(=O)NC1CC1)c1ccccc1F | -4.9%
CCN(C(=O)NCCc1ccc(C)cc1C)C(C)CS(C)(=O)=O (stereo unspecified) | 11.3%
Cc1nc2cc(C(=O)N(CCN(C)C)CCN(C)C)ccc2n1C | -9.01%
CC(C)Nc1cccc(CNC(=O)N2CCC(N3CC=CC3)C2)c1 (stereo unspecified) | 2.01%
CN(C)C(=O)C1CCN(Cn2ccc(-c3ccc(F)cc3)n2)CC1 | 6.19%
O=C(NCCCNc1ccccn1)NCC1CCS(=O)(=O)C1 (stereo unspecified) | 16%
Cc1noc(C)c1C(=O)N1CCCN(C)c2ccc(Cl)cc21 | 4.61%

SMILES | cytotoxicity at 10 µM
COCCCn1ccc(NCc2ccc(NC(C)=O)cc2)n1 | 2.33%
Cc1nc(C)c(COc2ccc(S(=O)(=O)N(C)C)cc2)s1 | -0.242%
O=C1CCC(C(=O)Nc2cnn(-c3ccccc3Cl)c2)N1 (stereo unspecified) | -7.41%
Cc1ccc(OCC(=O)N(C)Cc2cccc(F)c2)cn1 | 27.6%
COc1ccc(NC(=O)CNc2cccc3c2CCCC3)c(OC)c1 | 16.5%
CC(C)NC(=O)[C@@H]1C[C@H]2OCC[C@H]2N(Cc2ccc3ccccc3n2)C1 | -66.8%
Cc1ccsc1C(=O)N1CCc2ncnc(NC(C)C)c2CC1 | -79.3%
O=C(NCC1CC1)C1CN(C(=O)Nc2ccccc2)CC12CCOCC2 (stereo unspecified) | -82.6%
CS(=O)(=O)N1CC[C@@H]2[C@@H](CCC(=O)N2CCC2=CCCCC2)C1 | -5.64%
Cc1cccc(CN2CCN(C(=O)c3cnc(C)[nH]c3=O)CC2)c1 | -3.32%
Cn1c(N2CCOCC2)nc2cc(C(=O)N3CC(O)CO3)ccc21 (stereo unspecified) | 18.5%
Cn1cc(Cl)cc1C(=O)N1CCC2(CCCN(CC3CCC3)C2=O)C1 (stereo unspecified) | 0.407%
CSCCc1c(-c2ccccc2)ncn1[C@H]1C[C@@H](C(=O)O)N(C)C1 | 0.471%
CC(C)Cn1cncc1CNC(=O)c1cccc(-n2cnnc2)c1 | -5.54%
NC(=O)c1csc(N2C[C@@H](CN3CCC(O)CC3)[C@@H](CO)C2)n1 | 0.984%
CN(CC(=O)N1CCOCC(CO)C1)Cc1ccccn1 (stereo unspecified) | 0.382%
CCc1nc2c(c(NC3CC3)n1)CCN(C(=O)Cc1nonc1C)CC2 | 2.8%
Cc1nc(CC(=O)N2CCCC[C@H](N(C)C)C2)cs1 | 8.27%
Cc1cc(-n2nc(C3CC3)nc2-c2csnn2)ccn1 | 6.37%
COc1cc(OC)nc(N2CCC3(CC2)OCCCC3O)n1 (stereo unspecified) | 2.67%
O=C(c1cccc2ccnn12)N1CCC[C@H]1CN1CCCC1 | -144%
Cc1cc(C)cc(CN2CCN(C(=O)CCc3n[nH]c(C)n3)CC2=O)c1 | 0.108%
CCCc1cc(NCc2noc(COC)n2)n2nccc2n1 | 6.48%

SMILES | cytotoxicity at 10 µM
COC1CCN(S(=O)(=O)N2CC[C@@](O)(C3CCC3)[C@H](C)C2)CC1 | 6.8%
CCn1ncnc1C1CC(=O)NCc2nc(N)sc21 (stereo unspecified) | -4.78%
c1ccc(Oc2ncccc2CNCc2ccccn2)cc1 | -8.04%
CN(Cc1cccc2ncccc12)C(=O)CCC(F)(F)F | -3.05%
Cc1nn2c(N3CCCC(C#N)C3)cc(-c3ccccc3)nc2c1C (stereo unspecified) | -0.828%
Cc1cc(Cc2ccc(S(=O)(=O)N3CCOCC3)cc2)c(=O)[nH]n1 | -13.1%
CCCNCc1ccc(-c2cc(N)nc3[nH]ccc23)cc1 | 19.8%
CCN(Cc1c(C)nn(C)c1C)C(=O)C1COc2ccccc2C1 (stereo unspecified) | -0.91%
Cc1cc(C(=O)N2CCc3[nH]nc(-c4ccc5c(c4)OCO5)c3C2)no1 | -137%
Cc1nn(CCn2ccnc2-c2cc3n(n2)CCCNC3)c(C)c1Cl | -8.52%
O=C(CCc1ccsc1)N1CCC(Cc2ccc(CO)cc2)C1 (stereo unspecified) | 14.7%
O=C(NCCCc1ccncc1)C1CCCN(Cc2ccco2)C1 (stereo unspecified) | 20.1%
CC(NC(=O)NCCNc1ccccn1)c1cccs1 (stereo unspecified) | 1.48%
CC(C)c1nc(CN2CCCC2Cn2cccn2)no1 (stereo unspecified) | -0.121%
CCc1csc(C2CCCN(C(=O)c3ccco3)C2)n1 (stereo unspecified) | 2.56%
CCc1noc(CN2CCN(c3nccs3)CC2)n1 | -1.46%
O=C(CNc1cc(F)ccc1OCC1CCCO1)N1CCOCC1 (stereo unspecified) | -12.6%
CCc1ncncc1C(=O)N1CCCN(Cc2ccccc2C)CC1 | 0.977%
O=C(COCc1ccco1)Nc1cc(C(F)(F)F)c[nH]c1=O | -2.57%
CCNc1cc2c(nn1)CCN(C(=O)c1ccc(-n3cnnc3)cc1)C2 | -3.51%
COc1c(C2CCCN2CC(=O)NCc2ccccn2)c(C)nn1C (stereo unspecified) | -0.671%
CC(C)Sc1ncccc1C(=O)NCc1cccc(N(C)C)c1 | -3.42%
COCc1nc(C(=O)N2CCCC(n3ccnc3C(C)C)C2)cs1 (stereo unspecified) | -30.8%

SMILES | cytotoxicity at 10 µM
CCC(O)CN1CCN(C(=O)c2sccc2C2CC2)CC1 (stereo unspecified) | -14.6%
CCc1nc(C2CCCN(C(=O)c3cccc(C(N)=O)c3)C2)no1 (stereo unspecified) | -22.2%
CC(C)c1nccn1C1CCCN(C(=O)c2ccc3[nH]cnc3c2)C1 (stereo unspecified) | -8.24%
O=C(CCc1ccc2c(c1)OCO2)N1CCCC(n2cccn2)C1 (stereo unspecified) | -15.8%
CCN(Cc1nc2c(cnn2C)c(=O)[nH]1)Cc1ccccc1C | -10.2%
Cc1noc(C)c1C(=O)NCC(C)N(C)C (stereo unspecified) | -8.4%
Cc1cc(C)n(CC2CCCN2CC(=O)N(C)C)n1 (stereo unspecified) | -7.86%
Cn1ccnc1Sc1ccc(N)cn1 | 3.08%
O=C([C@H]1C[C@H]2OCC[C@H]2N(Cc2ccoc2)C1)N1CCCO1 | -69.8%
Cc1nc(CN2C(=O)CCC23CCN(Cc2ccccn2)CC3)cs1 | -2.71%
CN1CCN(C[C@@H]2OC[C@H]3CN(Cc4cccc(F)c4)CC[C@H]32)CC1 | -10.3%
CN1CCN(CC2CN(CC3CC3)Cc3nccn3C2)CC1 (stereo unspecified) | -76.1%
CS(=O)(=O)N1CCOCC2(CCN(C(=O)c3ccncc3)CC2)C1 | 2.78%
CC(=O)N1CCO[C@H]2[C@H](OCCCn3cccn3)CC[C@@H]21 | 7.16%
COc1ccc(CN2CCn3cc(CNC(=O)C4CCC4)nc3C2)cc1 | 5.42%
COc1cccc(-c2n[nH]cc2CNC2CCC(O)CC2)c1 (stereo unspecified) | -0.874%
CCS(=O)(=O)N1CCC2(CN(c3cccc(F)c3)C(=O)CN2C)C1 (stereo unspecified) | -74.4%
O=C(c1ccccn1)N1CCn2cnc(COCC3CC3)c2C1 | 11.4%
CNC(=O)[C@H]1C[C@H]2CN(C(=O)NCCc3ccccc3)C[C@@H]1O2 | 2.89%
